By pIC50 is commonly meant the IC50 on a negative log10 scale, so that one unit is a factor of ten.

The results in this text go back to ChEMBL document CHEMBL4028902, “Azetidine and Piperidine Carbamates as Efficient, Covalent Inhibitors of Monoacylglycerol Lipase” (J Med Chem, 2017).

In this test the target is T1, Fatty-acid amide hydrolase 1 (Homo sapiens, UniProt O00519).
T1 sequence (O00519 whole entry): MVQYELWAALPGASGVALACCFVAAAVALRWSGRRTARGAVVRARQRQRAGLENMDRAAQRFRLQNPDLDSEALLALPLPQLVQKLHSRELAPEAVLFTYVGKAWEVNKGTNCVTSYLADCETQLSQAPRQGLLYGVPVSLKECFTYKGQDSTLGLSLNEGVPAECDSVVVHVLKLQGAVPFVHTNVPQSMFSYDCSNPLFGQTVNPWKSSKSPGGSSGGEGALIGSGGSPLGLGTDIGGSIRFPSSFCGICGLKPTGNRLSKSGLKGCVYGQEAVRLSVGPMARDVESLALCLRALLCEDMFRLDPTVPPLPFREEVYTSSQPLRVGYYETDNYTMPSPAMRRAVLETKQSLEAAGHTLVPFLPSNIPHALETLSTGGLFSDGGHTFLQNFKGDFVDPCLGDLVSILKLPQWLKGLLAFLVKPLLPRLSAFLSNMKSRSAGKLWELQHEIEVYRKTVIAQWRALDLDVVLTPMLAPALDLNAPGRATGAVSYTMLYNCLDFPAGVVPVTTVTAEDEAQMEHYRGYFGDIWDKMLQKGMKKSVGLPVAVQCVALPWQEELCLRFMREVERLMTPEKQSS
Briefly: Inhibition of human recombinant FAAH using arachidonoyl-AMC as substrate preincubated for 30 mins followed by substrate addition measured after 60 mins by fluorescence assay. The method in brief: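 Human recombinant FAAH (0.0125 unit final) in 50 mM Tris pH 9.0, 1 mM EDTA, preincubated 30 min at room temperature with compound (final 30 μM–0.3 nM). Arachidonoyl-AMC added (5 μM final), reaction run 60 min, fluorescence Ex/Em 355/460. Percent inhibition versus no-compound and full-inhibition controls.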

pIC50: −log10 of the molar value.

With `O=C(OC(C(F)(F)F)C(F)(F)F)N1CC(c2ccn(-c3ccccc3)n2)C1`, the negative logarithm of the IC50 (pIC50) is 6.59.
